# Experimental data taken from ChEMBL document CHEMBL1255395, “Laninamivir prodrug CS-8958, a long-acting neuraminidase inhibitor, shows superior anti-influenza virus activity after a single administration” (Antimicrob Agents Chemother, 2010).
# Activity calls are given as the source filed them. The rule behind the calls is not given here.
# Columns and labels:
# Influenza A virus [1] = assay: Antimicrobial activity against Influenza A virus (A/Puerto Rico/8/34(H1N1)) infected in BALB/c mouse assessed as increase in mouse survival at 3.3 mg/kg, itn administered for 7 days before infection; format: functional, organism-based; parameters: dose 3.3 mg/kg; settings: A/Puerto Rico/8/1934(H1N1)
# Influenza A virus [2] = assay: Antimicrobial activity against Influenza A virus (A/Puerto Rico/8/34(H1N1)) infected in BALB/c mouse assessed as increase in mouse survival at 7 mg/kg, itn administered for 7 days before infection; format: functional, organism-based; parameters: dose 7 mg/kg; settings: A/Puerto Rico/8/1934(H1N1)
# Influenza A virus [3] = assay: Antimicrobial activity against Influenza A virus (A/Puerto Rico/8/34(H1N1)) infected in BALB/c mouse assessed as increase in mouse survival at 14 mg/kg, itn administered for 7 days before infection; format: functional, organism-based; parameters: dose 14 mg/kg; settings: A/Puerto Rico/8/1934(H1N1)
# Influenza A virus [4] = assay: Antimicrobial activity against Influenza A virus (A/Puerto Rico/8/34(H1N1)) infected in BALB/c mouse assessed as increase in mouse survival at 1.6 mg/kg, itn administered for 7 days before infection; format: functional, organism-based; parameters: dose 1.6 mg/kg; settings: A/Puerto Rico/8/1934(H1N1)
# Influenza A virus [5] = assay: Antimicrobial activity against Influenza A virus (A/Puerto Rico/8/34(H1N1)) infected in BALB/c mouse assessed as increase in mouse survival at 4.7 mg/kg, itn administered for 7 days before infection; format: functional, organism-based; parameters: dose 4.7 mg/kg; settings: A/Puerto Rico/8/1934(H1N1)
# Influenza A virus [6] = assay: Antimicrobial activity against Influenza A virus (A/Puerto Rico/8/34(H1N1)) infected in BALB/c mouse assessed as reduction in viral titer in lung at 14 mg/kg, itn administered for 7 days before infection; format: functional, organism-based; parameters: dose 14 mg/kg; settings: A/Puerto Rico/8/1934(H1N1)
# Outline: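 Female BALB/c mice (5–6 wk) given one intranasal dose in saline (50 μl) 7 days before intranasal infection with A/PR/8/34, 500 PFU. Lungs (three mice per time point) excised on days 1, 2, 3 and 4 and homogenized in PBS-BSA/PS. Titer determined by MDCK plaque assay, read as log10 PFU/lungs, mean ± SD (n = 3). AUC expressed as percent of saline control.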
# Influenza B virus [7] = assay: Antimicrobial activity against Influenza B virus (B/Hong Kong/05/1972) infected in BALB/c mouse assessed as increase in mouse survival at 1.1 mg/kg, itn administered for 7 days before infection; format: functional, organism-based; parameters: dose 1.1 mg/kg
# Influenza B virus [8] = assay: Antimicrobial activity against Influenza B virus (B/Hong Kong/05/1972) infected in BALB/c mouse assessed as increase in mouse survival at 3.3 mg/kg, itn administered for 7 days before infection; format: functional, organism-based; parameters: dose 3.3 mg/kg
# Influenza B virus [9] = assay: Antimicrobial activity against Influenza B virus (B/Hong Kong/05/1972) infected in BALB/c mouse assessed as increase in mouse survival at 9.6 mg/kg, itn administered for 7 days before infection; format: functional, organism-based; parameters: dose 9.6 mg/kg
# Influenza B virus [10] = assay: Antimicrobial activity against Influenza B virus (B/Malaysia/2506/2004) infected itn dosed Mustela putorius furo assessed as nasal viral titer treated after 4 hrs post infection measured after 1 day; format: functional, organism-based
# Outline: (§1)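 Ferrets (600–800 g), seronegative by hemagglutination inhibition, anaesthetized with ketamine/xylazine and infected with B/Malaysia/2506/2004, 1,000 PFU/100 μl. From 4 hpi they received either a single intranasal dose (saline, 0.05 or 0.5 μmol/kg) or 25 mg/kg oral twice daily. Nasal wash titers measured by MDCK plaque assay on days 1, 2 and 3, log10 PFU/ml (n = 5). Undetectable samples entered at the lower limit of detection.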
# Influenza B virus [11] = assay: Antimicrobial activity against Influenza B virus (B/Malaysia/2506/2004) infected itn dosed Mustela putorius furo assessed as nasal viral titer treated after 4 hrs post infection measured after 2 days; format: functional, organism-based; outline: as §1
# Influenza B virus [12] = assay: Antimicrobial activity against Influenza B virus (B/Malaysia/2506/2004) infected itn dosed Mustela putorius furo assessed as nasal viral titer treated after 4 hrs post infection measured after 3 days; format: functional, organism-based; outline: as §1
# Influenza A virus [13] = assay: Antimicrobial activity against Influenza A virus (A/Puerto Rico/8/34(H1N1)) infected in BALB/c mouse assessed as reduction in viral titer in lung at 0.17 mg/kg, itn administered 11 hrs post infection measured after 35 hrs post infection; format: functional, organism-based; parameters: dose 0.17 mg/kg; settings: A/Puerto Rico/8/1934(H1N1)
# Outline: (§2)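 BALB/c mice infected intranasally with A/PR/8/34 at 30 PFU. Intranasal dosing at 0.5 μmol/kg began at 11 hpi, either repeated twice daily or given once followed by twice-daily saline. Lungs (n = 3) were taken at 35, 59 and 83 hpi and homogenized. Titers were measured by MDCK plaque assay as log10 PFU/lungs. Two-way ANOVA and Dunnett test were applied.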
# Influenza A virus [14] = assay: Antimicrobial activity against Influenza A virus (A/Puerto Rico/8/34(H1N1)) infected in BALB/c mouse assessed as reduction in viral titer in lung at 0.17 mg/kg, itn administered 11 hrs post infection measured after 59 hrs post infection; format: functional, organism-based; parameters: dose 0.17 mg/kg; settings: A/Puerto Rico/8/1934(H1N1); outline: as §2
# Influenza A virus [15] = assay: Antimicrobial activity against Influenza A virus (A/Puerto Rico/8/34(H1N1)) infected in BALB/c mouse assessed as reduction in viral titer in lung at 0.17 mg/kg, itn administered 11 hrs post infection measured after 83 hrs post infection; format: functional, organism-based; parameters: dose 0.17 mg/kg; settings: A/Puerto Rico/8/1934(H1N1); outline: as §2
# Influenza B virus [16] = assay: Antimicrobial activity against Influenza B virus (B/Hong Kong/05/1972) infected in BALB/c mouse assessed as increase in mouse survival at 1.1 mg/kg, itn administered for 7 days before infection measured at day 20; format: functional
# Influenza A virus [17] = assay: Antimicrobial activity against Influenza A virus (A/Puerto Rico/8/34(H1N1)) infected in BALB/c mouse assessed as increase in mouse survival at 1.7 mg/kg, itn administered for 7 days before infection; format: functional, organism-based; parameters: dose 1.7 mg/kg; settings: A/Puerto Rico/8/1934(H1N1)
# Outline: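 Single intranasal dose in saline (50 μl) given to anesthetized female BALB/c mice 7 days before intranasal infection with A/PR/8/34 at 500 PFU, n = 12. Survival was checked daily to day 20. Groups were compared with saline controls by Kaplan-Meier and log-rank test, with Bonferroni adjustment where needed.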
smiles,measurement,setting,value
CC(=O)N[C@H]1[C@H]([C@H](O)[C@H](O)CO)OC(C(=O)O)=C[C@@H]1NC(=N)N [ZANAMIVIR],Activity,Influenza A virus [1],Active
same,Activity,Influenza A virus [2],Active
same,Activity,Influenza A virus [3],Active
same,Activity,Influenza A virus [4],Active
same,Activity,Influenza A virus [5],Active
same,Activity,Influenza A virus [6],Active
same,Activity,Influenza B virus [7],Active
same,Activity,Influenza B virus [8],Active
same,Activity,Influenza B virus [9],Active
same,Activity,Influenza B virus [10],Dose-dependent effect
same,Activity,Influenza B virus [11],Dose-dependent effect
same,Activity,Influenza B virus [12],Dose-dependent effect
same,Activity,Influenza A virus [13],Active
same,Activity,Influenza A virus [14],Active
same,Activity,Influenza A virus [15],Active
same,Activity,Influenza B virus [16],36%
same,Activity,Influenza A virus [17],Active
